Consider 3 compounds from ChEMBL document CHEMBL1126569, “Nucleosides and nucleotides. 123. Synthesis of 1-(2-deoxy-2-isocyano-beta-D-arabinofuranosyl)cytosine and related nucleosides as potential antitumor agents” (J Med Chem, 1993).

Test [1] deals with KB. In words: Tested in vitro for cytotoxicity against KB human oral epidermoid carcinoma cell line. The format is functional, cell-based. An outline of the steps: (§1)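 Cells were grown in RPMI 1640 with 10% FCS, and the L1210 medium also had 2-mercaptoethanol added. Compound was dissolved in Ca/Mg-free Dulbecco's PBS or saline, diluted in culture medium and applied for 72 h in a CO2 incubator. Cells were fixed in 0.1% glutaraldehyde and stained with 0.01% crystal violet. Dye was extracted in 50% EtOH–25 mM NaH2PO4 and OD read. IC50 is the concentration giving 50% reduction of optical density.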

The subject of test [2] is Mus musculus. In words: Tested for in vivo antitumor activity against Lewis Lung Carcinoma cell line in mice and tumor weight change at 200 mg/Kg per day. The class given is functional. In outline:
(§2)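 A 2-mm cube of LLC was implanted s.c. in the backs of 9-week-old male BDF1 mice on day 0, with 7 mice per dose group. Drug in saline was given i.p. once daily on days 1–5 at 0.1 mL/10 g body weight. Tumor weight was measured on day 17. Percent inhibition compares the mean tumor weight of treated mice with vehicle-only controls.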

For test [3], the system named is Mus musculus. Kind of test: Mean body weight change on 5th day at a dose of 100 mg/kg/day. The class given is functional. An outline of the steps:
(§3)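 LLC fragments were implanted s.c. into male BDF1 mice aged 9 weeks on day 0, with seven animals per dose. Drug dissolved in saline was given intraperitoneally once a day for 5 days, days 1–5. Mean body weight change was recorded on day 5 and on day 17 and compared with saline-vehicle controls.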

The subject of test [4] is Mus musculus. Kind of test: In vivo percent inhibition of Lewis Lung Carcinoma cell line in mice at 200 mg/Kg per day (p<0.001) compared with ara-C. The format is functional. An outline of the steps:
as §2

Test [5] concerns Mus musculus. In words: Tested in vivo for antitumor activity against Lewis Lung Carcinoma cell line in mice and tumor weight change at 100 mg/Kg per day. The class given is functional. An outline of the steps:
as §2

In test [6] the test system is Mus musculus. Kind of test: In vivo percent inhibition of Lewis Lung Carcinoma cell line in mice at 100 mg/Kg per day (p<0.001) compared with ara-C. The format is functional. An outline of the steps: as §2
In test [7] the test system is L1210. Kind of test: Tested in vitro for cytotoxicity against leukemia L1210 cell line in mouse. The format is functional, cell-based. In outline: as §1
Test [8] deals with Mus musculus. In words: Mean body weight change on 5th day at a dose of 200 mg/kg/day. The class given is functional. In outline: as §3
Test [9] has as its system Lewis lung carcinoma cell line. In words: Tested in vitro for cytotoxicity against LLC Lewis lung carcinoma cell line. The class given is functional, cell-based. The settings on record: Mus musculus. In outline:
as §1

Test [10] concerns Mus musculus. Kind of test: Mean body weight change on 17th day at a dose of 100 mg/kg/day. The format is functional. An outline of the steps:
as §3

Test [11] relates to Mus musculus. In words: Mean body weight change on 17th day at a dose of 200 mg/kg/day. The class given is functional. An outline of the steps:
as §3

The test system of test [12] is KATO III stomach cancer cell line. Kind of test: Tested in vitro for cytotoxicity against KATO III human stomach adenocarcinoma cell line. The class given is functional, cell-based. An outline of the steps: as §1
The subject of test [13] is Lewis lung carcinoma cell line. Kind of test: tested for in vitro cytotoxicity against LLC Lewis lung carcinoma cell line. The format is functional, cell-based. The note with it: Mus musculus. An outline of the steps:
as §1

Test [14] concerns KB. In words: tested in vitro for cytotoxicity against KB human oral epidermoid carcinoma cell line. The class given is functional, cell-based. An outline of the steps:
as §1

Test [15] concerns KATO III stomach cancer cell line. In words: tested for in vitro cytotoxicity against KATO III human stomach adenocarcinoma cell line. The format is functional, cell-based. An outline of the steps: as §1
For test [16], the system named is L1210. In words: tested in vitro for cytotoxicity against L1210 leukemia cell line in mouse. The format is functional, cell-based. An outline of the steps: as §1
The test system of test [17] is KB. Kind of test: Tested for in vitro cytotoxicity against KB human oral epidermoid carcinoma cell line. The format is functional, cell-based. An outline of the steps:
as §1

In test [18] the test system is Mus musculus. Kind of test: In vivo percent inhibition of Lewis Lung Carcinoma cell line in mice at 100 mg/Kg per day (p<0.001) compared with NCDAC. The class given is functional. In outline:
as §2

Test [19] relates to Lewis lung carcinoma cell line. In words: Tested for in vitro cytotoxicity against LLC Lewis lung carcinoma cell line. The note with it: Mus musculus. The class given is functional, cell-based. In outline:
as §1

Test [20] has as its system L1210. In words: Tested in vitro for cytotoxicity against L1210 leukemia cell line in mouse.
For test [21], the system named is Mus musculus. In words: Tested for in vivo antitumor activity against Lewis Lung Carcinoma cell line in mice and tumor weight change at 100 mg/Kg per day. The class given is functional. In outline:
as §2

Test [22] deals with Mus musculus. In words: In vivo percent inhibition of Lewis Lung Carcinoma cell line in mice drug at 200 mg/Kg per day (p<0.001) compared with NCDAC. The class given is functional. An outline of the steps:
as §2

Test [23] has as its system KATO III stomach cancer cell line. Kind of test: Tested for in vitro cytotoxicity against KATO III human stomach adenocarcinoma cell line. The class given is functional, cell-based. In outline:
as §1

As to `[C-]#[N+][C@@H]1[C@H](n2ccc(N)nc2=O)OC(CO)[C@@H]1O` (stereo partly drawn), the IC50 (in general, the midpoint of a concentration-inhibition curve) with KB [1] was 7.9 µM; with L1210 [7] it was 12.6 µM; in test [9], 4.9 µM; in [12], 90 µM. Further, the Tumor weight with Mus musculus [2] came to 1.09 g; in the test with Mus musculus [5], 1.08 g. The Weight change with Mus musculus [3] is on record as 0.4; in the test on Mus musculus [8], 0.2; with Mus musculus [10] it was 2; in the test with Mus musculus [11] it was 2.1. The Inhibition ratio stood at 60.6% in the test with Mus musculus [4] and 61% in the test on Mus musculus [6].
Regarding `[C-]#[N+][C@@H]1[C@H](n2ccc(=O)[nH]c2=O)OC(CO)[C@@H]1O` (stereo partly drawn), the IC50 was greater than 100 µM in test [13], 36.8 µM in the test on KB [14], greater than 100 µM in [15] and 34 µM with L1210 [16].
As to `Nc1ccn([C@@H]2O[C@H](CO)[C@@H](O)[C@@H]2O)c(=O)n1` [CYTARABINE], the Tumor weight in the test on Mus musculus [2] was found to be 0.34 g; in the test with Mus musculus [21] it was 0.47 g. The Weight change with Mus musculus [3] was -0.4; in the test with Mus musculus [8], -0.1; in the test on Mus musculus [10], 0.8; with Mus musculus [11], 0.7. For the same compound, the IC50 was 0.64 µM with KB [17], 5.6 µM in test [19], 0.12 µM with L1210 [20] and 0.3 µM in test [23]. In addition, the figures for the Inhibition ratio in the test on Mus musculus [18] and with Mus musculus [22] were 83% and 87.7%, respectively.
